Experimental data from ChEMBL document CHEMBL4706742, “Induction of Apoptosis in Cancer Cells by Glutathione Transferase Inhibitor Mediated Hydrophobic Tagging Molecules” (2021).
Blank lines part the entries; values can stand above or below the molecule they belong to. Active and inactive are the calls of the source. No cut-off for these calls is given here.

Key:
[1] = biological target: Glutathione S-transferase P (Homo sapiens) (UniProt P09211); assay: Induction of GSTP1 degradation in human HeLa cells at 40 to 80 uM measured after 3 hrs by Western blot analysis; format: cell-based; details: dose 40-80 µM
Chain of Glutathione S-transferase P (Homo sapiens) (P09211 2-210 limits assumed): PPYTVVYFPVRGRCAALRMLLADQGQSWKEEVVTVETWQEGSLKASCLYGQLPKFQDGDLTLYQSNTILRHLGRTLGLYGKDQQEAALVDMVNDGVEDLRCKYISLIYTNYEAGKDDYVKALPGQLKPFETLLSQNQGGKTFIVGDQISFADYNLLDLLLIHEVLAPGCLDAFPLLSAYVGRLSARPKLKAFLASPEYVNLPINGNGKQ
How it was run: (§1)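 GSTP protein in whole-cell lysates, detected by Western blot with specific antibodies after 3 h compound exposure. HeLa (high GSTP expression) treated at 40 or 80 μM or over a dose range; A549 and HT1080 cells (high or medium GSTP) also tested. Blots representative of three independent experiments.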

[2] = biological target: Glutathione S-transferase P (Homo sapiens) (UniProt P09211); assay: Inhibition of recombinant human N-terminal His-tagged GSTP1 (1 to 210 residues) expressed in Escherichia coli at 100 uM using reduced GSH as substrate measured after 0.5 hrs by CDNB assay
How it was run: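 GSTP catalytic activity followed via GSH–CDNB conjugation, read as absorbance at 340 nm specific to the conjugate. Compounds tested up to 100 μM.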

[3] = biological target: Glutathione S-transferase P (Homo sapiens) (UniProt P09211); assay: Induction of GSTP1 degradation in human HeLa cells at 80 uM measured after 3 hrs in presence of vacuolar type H (+)-ATPase inhibitor bafilomycin A1 by Western blot analysis; format: cell-based
How it was run: (§2)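 HeLa cells cotreated with test compound plus bortezomib (20S proteasome inhibitor), PYR-41 (E1 ubiquitin-activating enzyme inhibitor) or bafilomycin A1 (V-ATPase inhibitor, blocks autophagosome–lysosome fusion). GSTP in total cell lysates then detected by Western blot with specific antibodies. Representative of three independent experiments.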

[4] = biological target: Glutathione S-transferase P (Homo sapiens) (UniProt P09211); assay: Induction of GSTP1 degradation in human HeLa cells at 40 uM measured after 3 hrs by Western blot analysis relative to control; format: cell-based; how it was run: as §1
HeLa [5] = assay: Induction of apoptosis in human HeLa cells assessed as late apoptotic cells at 20 uM measured after 3 hrs by Annexin V-FITC/propidium iodide staining based flow cytometry (reference value: 3.59%); format: functional
[6] = biological target: Glutathione S-transferase P (Homo sapiens) (UniProt P09211); assay: Induction of GSTP1 degradation in human A549 cells at 5 to 80 uM measured after 3 hrs by Western blot analysis; format: cell-based; details: dose 5-80 µM; how it was run: as §1
HeLa [7] = assay: Induction of apoptosis in human HeLa cells assessed as late apoptotic cells at 10 uM measured after 3 hrs by Annexin V-FITC/propidium iodide staining based flow cytometry (reference value: 3.59%); format: functional
HeLa [8] = assay: Induction of apoptosis in human HeLa cells assessed as viable cells at 10 uM measured after 3 hrs by Annexin V-FITC/propidium iodide staining based flow cytometry (reference value: 91.43%); format: functional; details: read-out: Activity
[9] = biological target: Glutathione S-transferase P (Homo sapiens) (UniProt P09211); assay: Induction of GSTP1 degradation in human HeLa cells at 80 uM measured after 3 hrs in presence of ubiquitin activating enzyme E1 inhibitor PYR-41 by Western blot analysis; format: cell-based; how it was run: as §2
HeLa [10] = assay: Induction of reactive oxygen species generation in human HeLa cells measured after 3 hrs by DCFH-DA staining based fluorescence laser confocal microscopic analysis; format: functional, cell-based; details: dose 5-80 µM
How it was run: (§3)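 HeLa cells loaded with DCFH-DA fluorescent ROS probe after treatment at the indicated concentrations. Fluorescence read at Ex/Em 488/525 by laser confocal microscopy. Rosup 50 μg/mL served as positive control.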

[11] = biological target: Glutathione S-transferase P (Homo sapiens) (UniProt P09211); assay: Induction of GSTP1 degradation in human HeLa cells measured after 3 hrs by Western blot analysis; format: cell-based; how it was run: as §1
[12] = biological target: Glutathione S-transferase P (Homo sapiens) (UniProt P09211); assay: Induction of GSTP1 degradation in human HeLa cells assessed as increase in c-Jun phosphorylation at 5 to 80 uM measured after 3 hrs by Western blot analysis; format: cell-based; details: dose 5-80 µM
How it was run: (§4)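 HeLa cells exposed to compound for 3 h. Total cell lysates probed by Western blot with specific antibodies for phospho-JNK, phospho-c-Jun and total JNK. Total JNK bands quantified by densitometry. Representative of three independent experiments.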

HeLa [13] = assay: Induction of apoptosis in human HeLa cells assessed as necrotic cells at 80 uM measured after 3 hrs by Annexin V-FITC/propidium iodide staining based flow cytometry (reference value: 0.61%); format: functional
HeLa [14] = assay: Induction of apoptosis in human HeLa cells assessed as early apoptotic cells at 10 uM measured after 3 hrs by Annexin V-FITC/propidium iodide staining based flow cytometry (reference value: 4.37%); format: functional
[15] = biological target: Glutathione S-transferase P (Homo sapiens) (UniProt P09211); assay: Induction of GSTP1 degradation in human HT-1080 cells at 5 to 80 uM measured after 3 hrs by Western blot analysis; format: cell-based; details: dose 5-80 µM; how it was run: as §1
HeLa [16] = assay: Induction of apoptosis in human HeLa cells assessed as necrotic cells at 10 uM measured after 3 hrs by Annexin V-FITC/propidium iodide staining based flow cytometry (reference value: 0.61%); format: functional
[17] = biological target: Glutathione S-transferase P (Homo sapiens) (UniProt P09211); assay: Induction of GSTP1 degradation in human HeLa cells assessed as increase in JNK phosphorylation at 5 to 80 uM measured after 3 hrs by Western blot analysis; format: cell-based; details: dose 5-80 µM; how it was run: as §4
HeLa [18] = assay: Induction of apoptosis in human HeLa cells assessed as viable cells at 80 uM measured after 3 hrs by Annexin V-FITC/propidium iodide staining based flow cytometry (reference value: 91.43%); format: functional; details: read-out: Activity
[19] = biological target: Glutathione S-transferase P (Homo sapiens) (UniProt P09211); assay: Induction of GSTP1 degradation in human HeLa cells assessed as reduction in total JNK expression at 20 to 80 uM measured after 3 hrs by Western blot analysis; format: cell-based; details: dose 20-80 µM; how it was run: as §4
HeLa [20] = assay: Induction of apoptosis in human HeLa cells assessed as necrotic cells at 40 uM measured after 3 hrs by Annexin V-FITC/propidium iodide staining based flow cytometry (reference value: 0.61%); format: functional
[21] = biological target: Glutathione S-transferase P (Homo sapiens) (UniProt P09211); assay: Induction of GSTP1 degradation in human HeLa cells measured after 3 hrs in presence of protein synthesis inhibitor cycloheximide by Western blot analysis; format: cell-based
How it was run: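 HeLa cells pretreated with cycloheximide, then exposed to compound over a dose range for 3 h. GSTP in total lysates read by Western blot with specific antibodies. Blots representative of three independent experiments.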

HeLa [22] = assay: Induction of apoptosis in human HeLa cells assessed as viable cells at 40 uM measured after 3 hrs by Annexin V-FITC/propidium iodide staining based flow cytometry (reference value: 91.43%); format: functional; details: read-out: Activity
HeLa [23] = assay: Induction of apoptosis in human HeLa cells assessed as early apoptotic cells at 80 uM measured after 3 hrs by Annexin V-FITC/propidium iodide staining based flow cytometry (reference value: 4.37%); format: functional
HeLa [24] = assay: Induction of apoptosis in human HeLa cells assessed as necrotic cells at 20 uM measured after 3 hrs by Annexin V-FITC/propidium iodide staining based flow cytometry (reference value: 0.61%); format: functional
[25] = biological target: Glutathione S-transferase P (Homo sapiens) (UniProt P09211); assay: Induction of GSTP1 degradation in human HeLa cells at 80 uM measured after 3 hrs in presence of 20S proteasome inhibitor bortezomib by Western blot analysis; format: cell-based; how it was run: as §2
HeLa [26] = assay: Induction of apoptosis in human HeLa cells assessed as viable cells at 20 uM measured after 3 hrs by Annexin V-FITC/propidium iodide staining based flow cytometry (reference value: 91.43%); format: functional; details: read-out: Activity
HeLa [27] = assay: Induction of apoptosis in human HeLa cells assessed as late apoptotic cells at 80 uM measured after 3 hrs by Annexin V-FITC/propidium iodide staining based flow cytometry (reference value: 3.59%); format: functional
HeLa [28] = assay: Induction of apoptosis in human HeLa cells measured after 3 hrs by Annexin V-FITC/propidium iodide staining based flow cytometry; format: functional, cell-based
HeLa [29] = assay: Induction of apoptosis in human HeLa cells assessed as early apoptotic cells at 40 uM measured after 3 hrs by Annexin V-FITC/propidium iodide staining based flow cytometry (reference value: 4.37%); format: functional
HeLa [30] = assay: Induction of apoptosis in human HeLa cells assessed as late apoptotic cells at 40 uM measured after 3 hrs by Annexin V-FITC/propidium iodide staining based flow cytometry (reference value: 3.59%); format: functional
HeLa [31] = assay: Induction of apoptosis in human HeLa cells assessed as early apoptotic cells at 20 uM measured after 3 hrs by Annexin V-FITC/propidium iodide staining based flow cytometry (reference value: 4.37%); format: functional
[32] = biological target: Glutathione S-transferase P (Homo sapiens) (UniProt P09211); assay: Induction of GSTP1 degradation in human HeLa cells at 80 uM measured after 3 hrs by Western blot analysis; format: cell-based; how it was run: as §1
HeLa [33] = assay: Induction of reactive oxygen species generation in human HeLa cells at 80 uM measured after 3 hrs by DCFH-DA staining based fluorescence laser confocal microscopic analysis; format: functional, cell-based; how it was run: as §3
[34] = biological target: Glutathione S-transferase P (Homo sapiens) (UniProt P09211); assay: Induction of GSTP1 degradation in human HeLa cells at 5 to 80 uM measured after 3 hrs by Western blot analysis; format: cell-based; details: dose 5-80 µM; how it was run: as §1
[35] = biological target: Glutathione S-transferase P (Homo sapiens) (UniProt P09211); assay: Induction of GSTP1 degradation in human A549 cells at 40 to 80 uM measured after 3 hrs by Western blot analysis; format: cell-based; details: dose 40-80 µM; how it was run: as §1
[36] = biological target: Glutathione S-transferase P (Homo sapiens) (UniProt P09211); assay: Induction of GSTP1 degradation in human HT-1080 cells at 40 to 80 uM measured after 3 hrs by Western blot analysis; format: cell-based; details: dose 40-80 µM; how it was run: as §1

SMILES: C=C(CC)C(=O)c1ccc(OCC(=O)NCCCCNC(=O)CC23CC4CC(CC(C4)C2)C3)c(Cl)c1Cl
- Activity [3]: inactive
- Activity [4]: 80%
- Activity (HeLa [5]): 26.61%
- Activity [6]: Active
- Activity (HeLa [7]): 3.7%
- viability at 10 µM (HeLa [8]): 92.5%
- Activity [9]: inactive
- Activity (HeLa [10]): Dose-dependent effect
- Activity [11]: Dose-dependent effect
- Activity [12]: Active
- Activity (HeLa [13]): 0.23%
- Activity (HeLa [14]): 3.28%
- Activity [15]: Active
- Activity (HeLa [16]): 0.49%
- Activity [17]: Active
- viability at 80 µM (HeLa [18]): 20.5%
- Activity [19]: Active
- Activity (HeLa [20]): 0.75%
- Activity [1]: Active
- Activity [21]: Dose-dependent effect
- viability at 40 µM (HeLa [22]): 45%
- inhibition [2]: Active
- Activity (HeLa [23]): 18.03%
- Activity (HeLa [24]): 0.93%
- Activity [25]: inactive
- viability at 20 µM (HeLa [26]): 57%
- Activity (HeLa [27]): 61.27%
- Activity (HeLa [28]): Dose-dependent effect
- Activity (HeLa [29]): 19.7%
- Activity (HeLa [30]): 34.59%
- Activity (HeLa [31]): 15.48%

SMILES: C=C(CC)C(=O)c1ccc(OCC(=O)NCCCCCCNC(=O)OC(C)(C)C)c(Cl)c1Cl
- Activity [32]: Active

SMILES: C=C(CC)C(=O)c1ccc(OCC(=O)O)c(Cl)c1Cl [ETHACRYNIC ACID]
- Activity (HeLa [13]): 1.72%
- viability at 80 µM (HeLa [18]): 84.3%
- Activity (HeLa [23]): 3.67%
- Activity (HeLa [33]): inactive
- Activity (HeLa [27]): 10.3%

SMILES: C=C(CC)C(=O)c1ccc(OCC(=O)NCCNC(=O)CC23CC4CC(CC(C4)C2)C3)c(Cl)c1Cl
- Activity [1]: Active
- inhibition [2]: Active

SMILES: C=C(CC)C(=O)c1ccc(OCC(=O)NC23CC4CC(CC(C4)C2)C3)c(Cl)c1Cl
- Activity [1]: Active
- inhibition [2]: Active

SMILES: C=C(CC)C(=O)c1ccc(OCC(=O)NCCNC(=O)OC(C)(C)C)c(Cl)c1Cl
- Activity [34]: inactive
- Activity [35]: inactive
- Activity [36]: inactive

SMILES: C=C(CC)C(=O)c1ccc(OCC(=O)NCCCCCCNC(=O)CC23CC4CC(CC(C4)C2)C3)c(Cl)c1Cl
- Activity [1]: Active
- inhibition [2]: Active

Second part, the molecule after the results:

- Activity [1]: inactive
- inhibition [2]: Active
SMILES: C=C(CC)C(=O)c1ccc(OCC(=O)OCCOCCOCCOC23CC4CC(CC(C4)C2)C3)c(Cl)c1Cl

- Activity [1]: inactive
- inhibition [2]: Active
SMILES: C=C(CC)C(=O)c1ccc(OCC(=O)OCCOC23CC4CC(CC(C4)C2)C3)c(Cl)c1Cl

- Activity [1]: inactive
- inhibition [2]: Active
SMILES: C=C(CC)C(=O)c1ccc(OCC(=O)OCCOCCOCCOCCOC23CC4CC(CC(C4)C2)C3)c(Cl)c1Cl

- Activity [1]: inactive
- inhibition [2]: Active
SMILES: C=C(CC)C(=O)c1ccc(OCC(=O)OCCOCCOC23CC4CC(CC(C4)C2)C3)c(Cl)c1Cl
